We go through 13 compounds from PubChem BioAssay.

Assay [1] is described as follows: inhibitors of TNFa-induced NFkB p65 translocation, primary screen, imaging, HUVEC, MLSMR starter and 10KST1 sets (AID 438;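 active means inhibition above 20% together with a positive visual image hit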;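 further: compound added about 3h40 before a 20 min TNFalpha stimulation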;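 on inhibition: signal is the nuclear over cytoplasmic p65 intensity ratio per well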). The note with it: HUVEC TNFa-induced p65 nuclear translocation; cell count: measured here: nuclei count (cytotoxicity indicator), at 2.08 µM; inhibition: at 2 µM, stronger effect = higher value, 0% TNFa-plus-vehicle, 100% no-TNFa wells.
The nature of assay [2]: endothelial E-selectin expression blockers – imaging, HUVEC, immunofluorescence, MLSMR starter and 10KST1 sets, primary screen (AID 487;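 active means visually confirmed hit in the image check and inhibition above 20%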;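 on inhibition: signal is fraction of cell area covered by stained E-selectin grains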;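 on nuclei count: 100% = median nuclei count of all wells on the same plate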). The following applies: HUVEC TNFalpha-induced E-selectin immunofluorescence imaging, at 2 µM; inhibition: stronger effect = higher value; nuclei count: measured here: cell number, toxicity.
A short description of assay [3]: Primary imaging screen for DUSP6 inhibitors that restore phospho-Erk in transfected HeLa cells, chemical complementation (AID 609).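 On inhibition: phospho-Erk level distribution per well compared with pooled transfected vehicle control wells.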 The note with it: HeLa MKP-3 transfected, phospho-Erk imaging KS statistic, at 10 µM, cells stimulated with TPA for 15 min.
The target of assay [4] is Dual specificity protein phosphatase 6 (Homo sapiens) (UniProt Q16828). The description is as above. The note with it: HeLa MKP-3 transfected, phospho-Erk imaging KS statistic; at 10 µM; stronger effect = higher value; cells stimulated with TPA for 15 min.
Assay [5] concerns the target Voltage-gated potassium channel subunit beta-2 (Rattus norvegicus) (UniProt P62483). In words: inhibitors of rat Kvbeta2 reductase activity – biochemical, NADPH fluorescence, primary screen (AID 622;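 active means fluorescence slope higher than the sample average by over 3 SD, cut at about -0.22 in these data, passing the limit was not always enough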;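 further: slope of raw intensity against log time taken from 70 to 1610 s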). The following applies: recombinant KvBeta, 4-cyanobenzaldehyde reduction, at 10 µM, stronger effect = higher value.
For assay [6] the target is unchanged. In words: enhancers of rat Kvbeta2 NADPH turnover – biochemical, NADPH fluorescence, primary screen (AID 623;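 active means NADPH fluorescence slope more negative than the mean of all samples by about 3 SD, 99.7% confidence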;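 further: fluorescence intensity change per second fitted from 20 to 320 s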). The following applies: Recombinant KvBeta, NADPH fluorescence decrease slope, 10 min; at 10 µM; stronger effect = lower value.
Assay [7] concerns the target Muscarinic acetylcholine receptor M4 (Homo sapiens) (UniProt P08173). In words: M4-linked GIRK flux change, two-sided – cell-based, HEK293 M4/GIRK, thallium flux, BTC-AM, M4 allosteric agonist project, primary screen (AID 625;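 active means fluorescence slope after compound addition differing from the mean of all tested samples at 99.7% confidence, mostly higher but some lower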;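 further: thallium influx through GIRK channels coupled to M4 in HEK293 cells with BTC-AM dye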). The note with it: at 10 µM, actives lie on both sides. Put shortly:
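Material: HEK293 cells with M4 receptor and GIRK channels; Times: cells overnight at 37 °C, BTC-AM loading 1 h, reads 2 min total; Technique: kinetic BTC-AM fluorescence sampled at 1 Hz, 10 s pre-addition baseline; Read-out basis: slope over 15–24 s of trace normalized to starting intensity; Controls: carbachol positive, DMSO negative.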

Assay [8] can be described thus: inhibitors of larval lipid processing in zebrafish, primary screen, whole organism, PED6 fluorescence, gall bladder and intestine (AID 686;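 active means a full or partial loss of lipid-probe fluorescence in the fish gall bladder, intestine or both, judged by eye; inactive means no fluorescence loss, or compound toxic to the fish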;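 further: larvae 5 to 7 days old with five fish per well; signal comes from phospholipase A2 cleavage of quenched PED6 carried via bile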). The note with it: Zebrafish larvae PED6 lipid processing, fluorescence scoring; screened at 20 µM (by protocol). An outline of the steps:
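Incubation: overnight exposure of larvae to compound plus PED6 / Test system: live zebrafish larvae aged 5-7 days, whole organism / Amount: 5 larvae per well / Read-out basis: visual per-well fluorescence inhibition score / Signal: visual fluorescence microscopy scoring of gall bladder, gut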

The nature of assay [9]: loss of swimming-algae plug formation – whole organism, Chlamydomonas reinhardtii, WT vs cilia-less mutant, absorbance, 96-well, primary screen (AID 463189;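 active means inhibition at or above 50% relative to wild type and mutant plate controls; inactive means inhibition below 50%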;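 further: 0% = wild type cc124 cells in DMSO and 100% = ciliumless bld1 mutant cells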). The following applies: Chlamydomonas reinhardtii gravitaxis, OD600 absorbance, 2 days; at 10 µM; stronger effect = higher value.
[10] abbreviates: measured here: cell density z-score.
[11] abbreviates: measured here: nuclear c-Myc green intensity z-score.
The mark [12] stands for this setting: measured here: nuclear pErk red intensity z-score, stronger effect = higher value.

The source made the active and inactive calls.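 How the source made its calls, unless noted: active means compounds giving at least 50% inhibition in the cell-based MKP-3 phosphatase rescue imaging test; inactive means the rest.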

Chain of Voltage-gated potassium channel subunit beta-2 (Rattus norvegicus) (P62483 whole entry, looked up): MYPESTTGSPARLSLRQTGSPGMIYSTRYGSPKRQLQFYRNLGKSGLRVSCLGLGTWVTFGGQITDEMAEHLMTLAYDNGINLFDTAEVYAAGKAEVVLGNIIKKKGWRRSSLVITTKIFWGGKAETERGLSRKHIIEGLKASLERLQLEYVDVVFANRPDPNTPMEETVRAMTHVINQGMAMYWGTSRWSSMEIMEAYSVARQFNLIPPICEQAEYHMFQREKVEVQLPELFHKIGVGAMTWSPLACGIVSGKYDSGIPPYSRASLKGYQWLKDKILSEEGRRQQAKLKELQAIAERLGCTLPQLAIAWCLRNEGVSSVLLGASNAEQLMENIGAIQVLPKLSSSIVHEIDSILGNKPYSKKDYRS
Chain of Muscarinic acetylcholine receptor M4 (Homo sapiens) (P08173 whole entry, looked up): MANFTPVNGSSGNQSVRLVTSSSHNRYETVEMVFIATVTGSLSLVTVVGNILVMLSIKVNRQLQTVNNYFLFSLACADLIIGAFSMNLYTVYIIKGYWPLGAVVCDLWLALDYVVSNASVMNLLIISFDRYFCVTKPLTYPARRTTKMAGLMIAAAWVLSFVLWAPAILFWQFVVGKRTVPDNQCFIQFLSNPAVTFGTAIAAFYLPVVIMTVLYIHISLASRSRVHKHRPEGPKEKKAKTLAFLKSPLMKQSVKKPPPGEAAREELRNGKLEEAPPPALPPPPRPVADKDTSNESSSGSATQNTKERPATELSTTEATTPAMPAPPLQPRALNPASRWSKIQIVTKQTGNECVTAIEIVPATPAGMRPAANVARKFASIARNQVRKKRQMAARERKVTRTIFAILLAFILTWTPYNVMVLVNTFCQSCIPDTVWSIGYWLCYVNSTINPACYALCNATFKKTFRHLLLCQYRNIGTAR
Chain of Dual specificity protein phosphatase 6 (Homo sapiens) (Q16828 whole entry, looked up): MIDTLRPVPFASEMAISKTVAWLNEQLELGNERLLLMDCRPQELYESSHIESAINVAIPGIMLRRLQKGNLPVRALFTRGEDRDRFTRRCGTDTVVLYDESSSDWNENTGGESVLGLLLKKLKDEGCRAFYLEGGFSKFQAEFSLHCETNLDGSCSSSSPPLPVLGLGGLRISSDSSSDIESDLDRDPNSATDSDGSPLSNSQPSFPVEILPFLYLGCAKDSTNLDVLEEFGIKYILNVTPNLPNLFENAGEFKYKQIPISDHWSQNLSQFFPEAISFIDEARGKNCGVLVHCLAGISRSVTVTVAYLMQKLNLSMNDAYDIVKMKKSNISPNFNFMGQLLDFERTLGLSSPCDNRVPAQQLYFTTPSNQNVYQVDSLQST

As a reminder, the inhibition is the change of the read-out against control, counted positive when it falls. Turning to `Cc1cc(/C=N/n2cnnc2)c(C)n1-c1ccc2c(c1)OCO2`, in [1], the cell count was 374. The inhibition in assay [1] is 0.6% (inactive); in assay [2] it was -13.7% (inactive); in assay [4] it was 14% (inactive); in [9], -15.4% (inactive). In addition, in [2], the nuclei count amounted to 97.4%. Also, the z-score in assay [3] (setting [10]) is -1.04; in [3] (setting [11]), 0.298; in assay [3] (setting [12]), 0.807. In addition, the fluorescence slope in assay [5] was -0.569 (inactive); in assay [7] it was 0.00571 (inactive). The NADPH fluorescence slope in assay [6] was -6.1e-05 (inactive). Moreover, in assay [8], the compound was called inactive.

Take `CCCC(=O)N1CCc2[nH]c3ccccc3c2C1`: in [1], the cell count is 502. For the same compound, the inhibition was 4.2% (inactive) in assay [1], 1.1% (inactive) in assay [2], -5.62% (inactive) in assay [4] and -3.97% (inactive) in assay [9]. The compound further had a nuclei count in [2] of 167%. Also, the z-score is 0.76 in assay [3] (setting [10]), 0.615 in [3] (setting [11]) and -0.975 in assay [3] (setting [12]). In addition, the fluorescence slope was -0.485 (inactive) in assay [5] and 0.0054 (inactive) in assay [7]. For the same compound, the NADPH fluorescence slope in assay [6] is -2.8e-05 (inactive). In addition, the outcome in assay [8] was inactive.

Regarding `Cc1ccc(N(CN2C(=O)C3CC=CCC3C2=O)C(=O)c2ccco2)cc1Cl` (centres undefined), the cell count in [1] turned out to be 419. The inhibition in assay [1] is -4.5% (inactive); in assay [2] it was 32.8% (inactive); in assay [4], -7.28% (inactive); in assay [9] it was 30.1% (inactive). The nuclei count in assay [2] was 102%. For the same compound, the z-score in [3] (setting [10]) was 0.823; in assay [3] (setting [11]), -0.172; in assay [3] (setting [12]), 0.302. For the same compound, the fluorescence slope in [5] is -0.453 (inactive); in assay [7], 0.00483 (inactive). In addition, the NADPH fluorescence slope in assay [6] is -1.3e-05 (inactive). For the same compound, in [8], the result was inactive.

With `Cc1c(Cl)cccc1N1C(=O)C2ON(c3ccccc3)C(c3cccnc3)C2C1=O` (centres undefined), the cell count in [1] came out at 542. The inhibition in assay [1] is -6.8% (inactive); in assay [2], 9.6% (inactive); in assay [4], 6.04% (inactive); in assay [9], 20% (inactive). Also, in assay [2], the nuclei count is 83.2%. In addition, the z-score in assay [3] (setting [10]) was 0.393; in [3] (setting [11]), 0.964; in [3] (setting [12]) it was -1.74. Besides, the fluorescence slope in assay [5] was -0.497 (inactive); in [7] it was 0.00557 (inactive). For the same compound, in assay [6], the NADPH fluorescence slope is -1.3e-05 (inactive). In addition, in [8], the compound was called inactive.

For the compound `CCNC(=O)c1cc2c(=O)n3cccc(C)c3nc2n(CCc2ccccc2)c1=N`, in assay [1], the cell count was 643. Also, the inhibition in [1] was 8.2% (inactive); in assay [2] it was -7.9% (inactive); in assay [4], 14.7% (inactive); in assay [9] it was 70.9% (active). The compound further gave a nuclei count in assay [2] of 106%. Moreover, the z-score in [3] (setting [10]) is -0.692; in assay [3] (setting [11]) it was 0.0237; in assay [3] (setting [12]) it was -0.676. The fluorescence slope in [5] was -0.0428 (inactive); in assay [7], 0.00034 (inactive). For the same compound, in assay [6], the NADPH fluorescence slope is -1.8e-05 (inactive). Besides, in assay [8], the outcome was “active; no signal in intestine only”.

Turning to `CCCCC(CCC(=O)Nc1ccc(C(=O)OC)cc1)C(=O)O` (centres undefined), the cell count in [1] came out at 405. Moreover, the inhibition in assay [1] is -4.7% (inactive); in assay [2] it was -189% (inactive); in assay [4], 14% (inactive); in [9], 25.1% (inactive). The compound further displayed a nuclei count in assay [2] of 152%. Also, the z-score in [3] (setting [10]) is 0.378; in assay [3] (setting [11]), -1.21; in assay [3] (setting [12]), -0.623. For the same compound, the fluorescence slope in assay [5] was -0.439 (inactive); in assay [7], 0.00484 (inactive). Also, the NADPH fluorescence slope in [6] is -0.000105 (inactive). Also, in assay [8], the outcome was inactive.

As for `Cc1ccc(N2CC(C(=O)Nc3ccc(N(C)C)cc3)CC2=O)cc1C` (centres undefined), the cell count in assay [1] is 477. The inhibition in assay [1] is -7.1% (inactive); in [2] it was -76.8% (inactive); in assay [4], -1.98% (inactive); in assay [9] it was -1.65% (inactive). The compound further came in with a nuclei count in assay [2] of 107%. Further, the z-score in [3] (setting [10]) was -1.37; in [3] (setting [11]) it was 0.307; in [3] (setting [12]), 1.15. Further, the fluorescence slope in assay [5] is -0.411 (inactive); in [7], 0.00461 (inactive). For the same compound, the NADPH fluorescence slope in [6] was -9.5e-07 (inactive). The compound was called inactive in [8].

`COc1ccc(CCNc2oc(COc3ccccc3)nc2C#N)cc1`: the cell count in assay [1] turned out to be 481. The inhibition was -2.4% (inactive) in assay [1], -411% (inactive) in assay [2], -3.95% (inactive) in [4] and -2.43% (inactive) in assay [9]. The compound further gave a nuclei count in [2] of 140%. The values for the z-score in assay [3] (setting [10]), in assay [3] (setting [11]) and in [3] (setting [12]) were 0.781, 0.424 and 0.61, respectively. Also, the fluorescence slope in assay [5] is -0.409 (inactive); in assay [7] it was 0.00409 (inactive). For the same compound, the NADPH fluorescence slope in assay [6] was -5.2e-05 (inactive). The compound was called inactive in assay [8].

As to `S=c1[nH]nc(-c2ccco2)n1C1CCCCC1`, the cell count in assay [1] stood at 638. Besides, the inhibition is -2.9% (inactive) in assay [1], 6.6% (inactive) in assay [2], -7.67% (inactive) in assay [4] and -19.8% (inactive) in assay [9]. This compound also showed a nuclei count in assay [2] of 143%. In addition, the z-score was -0.759 in assay [3] (setting [10]), -0.86 in assay [3] (setting [11]) and -1.13 in [3] (setting [12]). The fluorescence slope is -0.495 (inactive) in assay [5] and 0.00615 (inactive) in [7]. Further, the NADPH fluorescence slope in [6] is -4e-05 (inactive). In addition, in assay [8], the compound was classed as inactive.

Take `COc1cccc(C2=CC(c3ccc(N(C)C)cc3)n3nnnc3N2)c1` (centres undefined): in [1], the cell count came to 525. Also, the inhibition in assay [1] is 0.8% (inactive); in assay [2] it was 27.7% (inactive); in assay [4], 9.91% (inactive); in assay [9], -6.32% (inactive). Besides, the nuclei count in [2] was 156%. Further, the z-score is -0.234 in assay [3] (setting [10]), 1.06 in assay [3] (setting [11]) and 0.0937 in assay [3] (setting [12]). Further, the fluorescence slope in assay [5] was -0.33 (inactive); in [7], 0.00494 (inactive). In assay [6], the NADPH fluorescence slope was -3.6e-05 (inactive). Besides, the result in assay [8] was inactive.

As to `Cc1cc(C)n(CC2CC(=O)N(c3ccc(C)c(Cl)c3)C2=O)n1` (centres undefined), the cell count in assay [1] is 597. For the same compound, the inhibition is -3.7% (inactive) in assay [1], 19% (inactive) in assay [2], 12.8% (inactive) in assay [4] and -14.7% (inactive) in assay [9]. The same compound displayed a nuclei count in [2] of 93.4%. In addition, the z-score in assay [3] (setting [10]) was 1.31; in assay [3] (setting [11]), -0.417; in assay [3] (setting [12]) it was 0.186. For the same compound, the fluorescence slope in [5] is -0.517 (inactive); in assay [7] it was 0.00527 (inactive). For the same compound, in [6], the NADPH fluorescence slope is -2.4e-05 (inactive). The call in assay [8] was inactive.

As to `N#Cc1nc(-c2cccs2)oc1NCc1ccccc1`, in assay [1], the cell count stood at 712. Besides, the inhibition was 0.5% (inactive) in [1], -23.3% (inactive) in assay [2], -7.67% (inactive) in assay [4] and 7.94% (inactive) in [9]. The nuclei count in assay [2] came out at 148%. The z-score in assay [3] (setting [10]) worked out at 0.919; in assay [3] (setting [11]), 1.11; in assay [3] (setting [12]), 0.281. Moreover, the fluorescence slope in assay [5] was -0.329 (inactive); in assay [7] it was 0.00659 (inactive). The NADPH fluorescence slope in [6] was -2.5e-05 (inactive). Besides, in assay [8], the outcome was inactive.

On to `COc1ccc(C(=O)c2ccc(N3CCOCC3)cc2)c(OC)c1`, for which, in assay [1], the cell count came to 624. The inhibition in assay [1] was -6.6% (inactive); in assay [2], -21.8% (inactive); in assay [4], 5.95% (inactive); in assay [9], -11.4% (inactive). In assay [2], this compound showed a nuclei count of 99.4%. The z-score in [3] (setting [10]) is -2.58; in assay [3] (setting [11]), 0.925; in assay [3] (setting [12]), 1.09. The fluorescence slope is -0.488 (inactive) in assay [5] and 0.00684 (inactive) in assay [7]. For the same compound, the NADPH fluorescence slope in [6] is -6.2e-05 (inactive). For the same compound, in assay [8], the compound was called inactive.
